Compounds with a hit are over-represented: about 2.1% of the library has one in this group of screens.
STEP inh: STEP (human) phosphatase inhibition. inhibition, % at 20 µM. hit rate 0.25% among 360,000. P54829. recombinant STEP, OMFP fluorogenic substrate, fluorescence. AID 588621;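 active means inhibition at 20 µM, scaled per plate between control wells, above about 37%, limit read from the data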;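 further: 0% = DMSO with enzyme and substrate and 100% = substrate only without enzyme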
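material = STEP tyrosine phosphatase | reagent = fluorogenic phosphatase substrate OMFP at 25 µM final | doses = single compound dose of 20 µM, 1% DMSO final | schedule = 20 min reaction, room temperature, in the dark | measured by = fluorescence, 480/540 nm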
GRK2 inh: human GRK2 inhibition via aptamer displacement; P25098; bead flow cytometry, FAM-aptamer displacement from GRK2; inhibition of aptamer binding, % at 10 µM; hit rate 0.59% among 330,000; AID 488847;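 active means inhibition of aptamer binding above 40%, roughly 3 SD of noise, on plates passing a quality check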;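 further: median bead fluorescence of bound FAM aptamer so fluorescent compounds give negative values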
Target sequence (P25098 whole entry, looked up): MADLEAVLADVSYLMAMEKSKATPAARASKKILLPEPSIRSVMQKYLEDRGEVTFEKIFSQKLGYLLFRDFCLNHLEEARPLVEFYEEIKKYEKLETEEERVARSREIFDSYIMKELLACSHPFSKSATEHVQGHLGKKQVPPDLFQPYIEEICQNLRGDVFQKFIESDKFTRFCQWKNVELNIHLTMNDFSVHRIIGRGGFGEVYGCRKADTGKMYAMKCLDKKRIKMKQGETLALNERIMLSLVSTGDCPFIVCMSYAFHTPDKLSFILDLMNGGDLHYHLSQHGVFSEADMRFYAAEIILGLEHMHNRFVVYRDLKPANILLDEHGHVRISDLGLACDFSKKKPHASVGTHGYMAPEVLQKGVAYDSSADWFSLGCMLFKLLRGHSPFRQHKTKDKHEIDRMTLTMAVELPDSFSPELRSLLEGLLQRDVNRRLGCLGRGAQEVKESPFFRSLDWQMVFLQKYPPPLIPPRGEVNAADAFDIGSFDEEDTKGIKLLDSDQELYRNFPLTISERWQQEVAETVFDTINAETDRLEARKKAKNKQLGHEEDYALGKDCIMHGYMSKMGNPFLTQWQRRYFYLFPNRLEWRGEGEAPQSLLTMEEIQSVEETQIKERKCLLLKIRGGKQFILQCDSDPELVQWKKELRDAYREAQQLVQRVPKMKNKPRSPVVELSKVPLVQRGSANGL
SUMO1-SIM PPI: alters human SUMO1 binding to SIM partners; P63165; SUMO1 binding to a labelled peptide, TR-FRET, 1 h; inhibition, % at 20 µM; hit rate 0.33% among 360,000; AID 602429; in the data active means inhibition above about 37%
Scp1 inh: Scp-1 (human) phosphatase inhibition; inhibition, % at 20 µM; Q9GZU7; Recombinant Scp1, phosphopeptide, malachite green phosphate absorbance; hit rate 0.88% among 340,000; AID 493091;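 active means inhibition above about 50% at 20 µM, limit read from the data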;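 further: plate controls were DMSO wells with enzyme for no effect and wells lacking enzyme for full effect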
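Incubation: 45 min enzyme reaction at room temperature / System: truncated SCP-1 phosphatase (76-261aa) / Reagent: Phospho 17-mer peptide substrate / Buffer or medium: Acidic Tris acetate buffer with magnesium and detergent / Signal: absorbance at 630 nm / Doses: one concentration, 20 µM, with 1.0% DMSO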
DNMT1 block: inhibitors of human DNMT1; hit rate 0.83% among 360,000; DNMT1 molecular beacon, Hinp1I cleavage, fluorescence; inhibition (reported as % activation of signal), % at 10 µM; P26358; in the data active means inhibition above about 50%
LMPTP inh: LMPTP (human) inhibition | recombinant LMPTP-A, OMFP fluorogenic substrate, fluorescence intensity | inhibition, % at 20 µM | P24666 | hit rate 0.22% among 360,000 | AID 651560;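 active means compounds that cut the enzyme signal by at least half of the control window in the single-dose screen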;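 further: plate controls were DMSO wells with enzyme plus substrate for no effect and substrate without enzyme for full effect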
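Material: LMPTP-A; amount: 0.625 nM enzyme; doses: single 20 µM dose; times: reaction 50 min, room temperature, dark; technique: fluorescence intensity of OMFP turnover product; benchmarks: no-enzyme and uninhibited controls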
GRK2 inh confirm: human GRK2 inhibition confirmation, cherry pick 1. aptamer displacement, % at 10 µM. AID 504451. hit rate 4% among 2,000. bead-bound GRK2, FAM-aptamer displacement, flow cytometry. shares compounds with GRK2 inh;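 active means aptamer displacement above 40%, near three times the noise of non-fluorescent compounds, on plates passing quality checks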;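 further: negative values mostly reflect intrinsic compound fluorescence rather than true enhancement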
FAM quench CP1: counter-screen for GRK2 aptamer inhibitors: fluorescent aptamer quenchers; shares compounds with GRK2 inh; 2,000 tested, under 10 active; Carboxyfluorescein RNA aptamer on beads, flow cytometry quenching; stronger effect = lower value; AID 504580; fluorescence response (% of DMSO), % at 10 µM;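 active means compounds that quench the bead-bound fluorescent RNA probe, cutting fluorescence to under half of the solvent control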;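 further: counterscreen run without GRK2 so only probe quenching by compound is measured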
GRK2 CP2: confirmation of human GRK2 inhibitors binding RNA aptamer site; 360 tested, under 10 active; bead-bound GRK2, FAM-aptamer displacement, flow cytometry; AID 504782; shares compounds with GRK2 inh; inhibition of aptamer binding, % at 10 µM;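 active means inhibition of aptamer binding above 40%, about triple the noise seen with nonglowing compounds, on plates passing quality control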;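 further: negative values mostly come from compounds that fluoresce themselves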
FAM quench SP: aptamer fluorescence quenching in GRK2 counter-screen. shares compounds with GRK2 inh. carboxyfluorescein RNA aptamer beads, flow cytometry quenching; stronger effect = lower value. fluorescence response vs DMSO, % at 10 µM. 360 tested, under 10 active. AID 588494;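 active means response vs DMSO under 50%, meaning signal dropped by over half, treated as fluorescence quencher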;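 further: labelled aptamer on streptavidin beads without GRK2 as a quench counter-screen; 100% = bead fluorescence of DMSO wells and lower means quenching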
* marks the source's active call; other numbers are inactive results; nt = no result given.

SMILES	STEP inh	GRK2 inh	SUMO1-SIM PPI	Scp1 inh	DNMT1 block	LMPTP inh	GRK2 inh confirm	FAM quench CP1	others
O=C(O)CN1C(=O)/C(=C\c2ccc(OC(=O)c3ccco3)cc2)SC1=S	15	0	-26	6	0	2	nt	nt
O=S(=O)(c1ccc(F)cc1)N1CCCNCC1	1	0	5	-4	6	-3	-13	104
CCOC(=O)c1sc(NC(=O)C2CC2)nc1C	1	0	5	-10	0	0	nt	nt
CC(C)(C)c1ccc(C(=O)NCCNC(=O)c2ccco2)cc1	1	2	0	-3	0	0	nt	nt
NC(=O)CSc1cn(CCNC(=O)c2cccs2)c2ccccc12	0	0	1	-14	1	-1	nt	nt	GRK2 CP2=-17;FAM quench SP=101
O=C1NC(c2cccc(Br)c2)=N/C1=C\c1ccco1	2	50*	5	-4	20	4	-2	98
Cc1nn(C)c(C)c1N1C(=O)c2cccc3c(Br)ccc(c23)C1=O	1	0	-28	1	4	-1	nt	nt
COc1cccc(N2[C@@H](CC(C)=O)c3ccc(/C=C/C(C)=O)cc3S2(=O)=O)c1	-2	0	3	-8	2	1	nt	nt
Cc1ccc(N2C(=O)[C@@H]3C(C(=O)CN4C(=O)c5ccccc5C4=O)=NN[C@@H]3C2=O)c(C)c1	0	41*	-19	3	7	2	3	100
C[n+]1c2n(c3ccccc31)N=C(c1cc(C(C)(C)C)c(O)c(C(C)(C)C)c1)CS2	2	64*	-13	9	4	2	-1	101
O=C(COC(=O)c1ccc(S(=O)(=O)NCc2ccco2)cc1)NCc1ccccc1	5	7	5	25	19	3	nt	nt
Cc1c2ccccc2cc[n+]1CCCS(=O)(=O)[O-]	0	0	-9	-4	2	-2	nt	nt
CCOc1cc(S(=O)(=O)N2CCN=C2Cc2ccccc2)ccc1F	-2	44*	7	0	-1	-1	nt	nt	GRK2 CP2=-7;FAM quench SP=101
NC(=O)NC(=O)CC1S/C(=N/N=C2\CSC(=O)N2)NC1=O (stereo not given)	-2	0	3	-7	5	-2	nt	nt
CC(C)NC(=O)CC1(C(=O)NCc2ccc(Cl)cc2)CCCC1	0	50*	4	-7	-3	-1	nt	nt	GRK2 CP2=-1;FAM quench SP=104
COc1ccc(C2CC(c3cccs3)=NN2C(=O)c2ccc(Br)o2)cc1 (stereo not given)	-2	86*	-7	-7	-8	5	nt	nt	GRK2 CP2=15;FAM quench SP=108
COc1ccc(O)c(/C=N/NC(=O)c2cc(=O)[nH]c3ccccc23)c1	0	68*	-16	-24	0	-1	0	102
Cc1noc(/C=C/N(C)C)c1S(=O)(=O)N1CCCC(C(=O)NCc2ccccc2Cl)C1 (stereo not given)	-5	3	3	-4	-3	2	1	98
Cc1[nH]c2ccccc2c1C(=O)c1cc(Cc2ccccc2)sc1N	nt	nt	-3	nt	nt	1	nt	nt
CCCCn1c(N)c(-c2nc3ccccc3s2)c2c([N+](=O)[O-])nn(CC)c(=O)c21	2	0	3	-2	0	0	nt	nt
COc1cccc(NC(=O)CSc2nnc(-c3cc(C)n(-c4ccccc4)c3C)o2)c1	3	98*	-1	6	-16	3	2	103
